Results on four compounds are retold here after paper PMC5882533 (Cancer discovery, 2018).

The test system of series [1] is Ba/F3 (murine interleukin-3 dependent pro-B cell line) splenomegaly.
Series [2] is described as follows: Plasma exposure in Ba/F3 splenomegaly mouse model. The note with it: 2 mg/kg. Type of series: in vivo.
The test system of a further series is OCI-LY1. The experiment in a line: Proliferation of OCI-LY1 cells. The note with it: for proliferation: OCI-LY1, increasing doses, 72h. The series is classed as cell-based, human.
For the next series, the system named is BET family members. The experiment in a line: Blocking interactions mediated by the four BET family members. Type of series: biochemical.
Series [3] concerns Eμ-TCL1 CD5/CD19 positive CLL-like leukemia. The experiment in a line: Eμ-TCL1 transgenic mice with de novo leukemia, tumor burden. Type of series: in vivo, mouse.
The test system of another series is primary CLL cells. Kind of series: Proliferation of CpG stimulated primary CLL cells. The note with it: for proliferation of CpG stimulated primary CLL cells: increasing doses, 72h continuously or 4h followed by washout. The series is classed as cell-based, human. In short, it runs like this:
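Primary CLL cells came from patients meeting 2008 IWCLL criteria. They were either stimulated with CpG oligonucleotides (TLR9 agonist) or left unstimulated (basal). Cells were given increasing concentrations of test compound, either continuously for 72 h or for 4 h followed by washout. Proliferation was measured by MTS assay. Data are shown per individual patient, with averages.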

For series [4], the system named is primary CLL cells co-cultured on stromal cells (9–15c and Hs27). The experiment in a line: CLL cell viability in stromal co-culture. Type of series: cell-based, human. The conditions noted are these: 1, 2 or 5μM, 72 h.
The next series has as its system MEC-1. Kind of series: Proliferation of MEC-1 cells. The series is classed as cell-based, human. The note with it: for proliferation: MEC-1, increasing doses, 72h.
A further series in a line: Half-life in rodents. The note with it: in vivo.
Series [5] relates to Eμ-Myc/TCL1 leukemia/lymphoma.
Another series can be described thus: Half-life in dogs. The conditions noted are these: dog, in vivo.
Series [6] addresses T1, bromodomain of EP300 (p300) (Homo sapiens, UniProt Q09472).
T1 sequence (Q09472 1049-1156 limits assumed): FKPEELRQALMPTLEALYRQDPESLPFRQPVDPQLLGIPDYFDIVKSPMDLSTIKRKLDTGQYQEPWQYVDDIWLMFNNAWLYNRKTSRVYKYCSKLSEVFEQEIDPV
Kind of series: Binding affinity.

In a further series the target is bromodomain of CBP (Homo sapiens, UniProt Q92793). Kind of series: Binding affinity.
In series [7] the test system is stromal cells (9–15c and Hs27). The experiment in a line: Stromal cell viability. Type of series: cell-based.
The test system of another series is healthy T-cells. Kind of series: Proliferation of healthy T-cells stimulated with CD3/CD28 agonist antibodies. The series is classed as cell-based, human. The conditions noted are these: washout conditions.
Series [8] in a line: Plasma levels in wild type B6 mice. The conditions noted are these: B6, mouse, oral, 20 mg/kg. The series is classed as in vivo.
Series [9] can be described thus: Plasma drug levels in MV4-11 tumor xenograft SCID mice. The series is classed as in vivo. The conditions noted are these: mouse.

Molecules are shown by their SMILES. Where “and” joins values, the source holds several entries; their conditions need not be identical. Identical values can stand only once.

Sequence of bromodomain of CBP (Q92793 1085-1192 limits assumed): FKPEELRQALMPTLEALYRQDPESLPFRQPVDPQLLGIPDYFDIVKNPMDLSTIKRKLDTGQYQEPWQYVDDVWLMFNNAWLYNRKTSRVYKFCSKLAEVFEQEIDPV

For the compound `Cc1noc(C)c1-c1cnc2c(-c3ccc(C(=O)O)cc3)cn([C@@H](C)c3ccccn3)c2c1` [PLX51107], the inhibition of splenomegaly entry in series [1] (2 mg/kg PLX51107 dose) was “Approximately 75%”. In addition, the tolerability entry in series [1] (mouse, in vivo) is “well tolerated”; in series [5] (mouse, in vivo) it was “well tolerated”. Besides, the AUC(0-t) in series [2] is 17700 ng·h/mL and 40 µM·h; in [8], 96700 ng·h/mL and 220 µM·h; in series [9] it was 90100 ng·h/mL and 205 µM·h. Besides, the “IC50 compared to iBET762, JQ1, or OTX015” value in the series with OCI-LY1 (OCI-LY1) and with MEC-1 (MEC-1) was “lower IC50” each time. Also, the proliferation entry in the series on OCI-LY1 and with MEC-1 was “Dose dependent decrease of proliferation” throughout. In the series on BET family members, the “potency in blocking interactions mediated by the four BET family members” value is “low nanomolar potency”. Further, the “leukemic disease burden in peripheral blood and spleen vs vehicle” value in series [3] (20 mg/kg daily, oral gavage, eight days) is reported as “significantly reduced leukemic disease burden”. In addition, the “reduction of tumor burden compared with OTX015 (50 mg/kg, qd)” value in [3] (PLX51107 20 mg/kg, qd, thirty day study) is listed as “more effective than OTX015”. In addition, the “inhibition of proliferation or toxicity” value in the series with primary CLL cells (CLL cells under basal condition) is on record as “not observed”. The “proliferation of CpG stimulated primary CLL cells” value in the series on primary CLL cells is on record as “Dose-dependent decrease of proliferation”. In addition, the “cytotoxicity on CLL cells” value in [4] was “induces significant cytotoxicity”. For the same compound, the results for the half-life (in “Half-life in rodents”; in the series “Half-life in dogs”; in series [9]) were less than 3 h, less than 3 h and 2.8 h, respectively. Also, in series [5] (20 mg/kg, qd, oral gavage, 70 days treatment), the survival result is given as “significantly prolonged survival”. In addition, the equilibrium dissociation constant (Kd) (in series [6]; on bromodomain of CBP) was roughly 100 nM each time. Further, the “effect on stromal cell viability” value in [7] is recorded as “no effect on stromal cell viability”. For the same compound, the anti-proliferative effect entry in the series with healthy T-cells is “no anti-proliferative effect”.
Turning to `Cc1sc2c(c1C)C(c1ccc(Cl)cc1)=N[C@@H](CC(=O)Nc1ccc(O)cc1)c1nnc(C)n1-2` [OTX015, reference compound], the “efficacy on splenomegaly relative to 2 mg/kg PLX51107” value in series [1] (25 mg/kg OTX015) is reported as “same level of efficacy”. The proliferation result in the series with OCI-LY1 and in the series with MEC-1 was “Dose dependent decrease of proliferation” in each case. Further, the “proliferation of CpG stimulated primary CLL cells” value in the series on primary CLL cells is “Dose-dependent decrease of proliferation”.
`Cc1sc2c(c1C)C(c1ccc(Cl)cc1)=N[C@@H](CC(=O)OC(C)(C)C)c1nnc(C)n1-2` [JQ1, reference compound]: the proliferation entry with OCI-LY1 and in the series on MEC-1 was “Dose dependent decrease of proliferation” in each case. In addition, the “proliferation of CpG stimulated primary CLL cells” value with primary CLL cells is reported as “Dose-dependent decrease of proliferation”.
As to `CCNC(=O)C[C@@H]1N=C(c2ccc(Cl)cc2)c2cc(OC)ccc2-n2c(C)nnc21` [iBET762], the “proliferation of CpG stimulated primary CLL cells” value in the series on primary CLL cells was “Dose-dependent decrease of proliferation”.
